Assay results: ChEMBL document CHEMBL1817593, “C5'-Alkyl Substitution Effects on Digitoxigenin α-l-Glycoside Cancer Cytotoxicity” (ACS Med Chem Lett, 2011)

What was measured:
NCI-H460 [1] = experiment: Cytotoxicity against human NCI-H460 cells assessed as cell death in serum free medium at 100 nM after 12 hrs by Hoechst 33342/propidium iodide staining based fluorescence microscopy; type: functional
Summary of the method: (§1)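 NCI-H460 human lung cancer cells exposed 12 h to 10 nM–10 μM drug, including a 50 nM single-concentration test. Nuclei were stained with Hoechst 33342 and necrotic cells with propidium iodide. Apoptotic cells were scored by condensed or fragmented blue nuclei and necrotic cells by red PI staining. Total cell death (apoptosis plus necrosis) was recorded; N = 6.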

IGROV-1 = experiment: Cytotoxicity against human IGROV1 cells after 48 hrs by sulforhodamine B assay; type: functional; conditions: IGROV-1, 48 h
NCI-H460 [2] = experiment: Cytotoxicity against human NCI-H460 cells assessed as cell death in serum free medium at 75 nM after 12 hrs by Hoechst 33342/propidium iodide staining based fluorescence microscopy; type: functional; summary of the method: as §1
OVCAR-3 = experiment: Cytotoxicity against human OVCAR3 cells after 48 hrs by sulforhodamine B assay; type: functional; conditions: OVCAR-3, 48 h
MOLT-4 = experiment: Cytotoxicity against human MOLT4 cells after 48 hrs by sulforhodamine B assay; type: functional; conditions: MOLT-4, 48 h
SF-539 = experiment: Cytotoxicity against human SF539 cells after 48 hrs by sulforhodamine B assay; type: functional; conditions: SF-539, 48 h
CCRF-CEM = experiment: Cytotoxicity against human CCRF-CEM cells after 48 hrs by sulforhodamine B assay; type: functional
MCF7 = experiment: Cytotoxicity against human MCF7 cells after 48 hrs by sulforhodamine B assay; type: functional; conditions: MCF7, 48 h
SF-295 = experiment: Cytotoxicity against human SF295 cells after 48 hrs by sulforhodamine B assay; type: functional; conditions: SF-295, 48 h
HL-60(TB) = experiment: Cytotoxicity against human HL-60(TB) cells after 48 hrs by sulforhodamine B assay; type: functional; conditions: HL-60, 48 h
BT-549 = experiment: Cytotoxicity against human BT549 cells after 48 hrs by sulforhodamine B assay; type: functional; conditions: BT-549, 48 h
NCI-H23 = experiment: Cytotoxicity against human NCI-H23 cells after 48 hrs by sulforhodamine B assay; type: functional; conditions: NCI-H23, 48 h
NCI-H460 [3] = experiment: Cytotoxicity against human NCI-H460 cells assessed as cell death in serum free medium at 500 nM after 12 hrs by Hoechst 33342/propidium iodide staining based fluorescence microscopy; type: functional; summary of the method: as §1
MDA-MB-231 = experiment: Cytotoxicity against human MDA-MB-231 cells after 48 hrs by sulforhodamine B assay; type: functional; conditions: MDA-MB-231, 48 h
NCI-H322M = experiment: Cytotoxicity against human NCI-H322M cells after 48 hrs by sulforhodamine B assay; type: functional
NCI-H522 = experiment: Cytotoxicity against human NCI-H522 cells after 48 hrs by sulforhodamine B assay; type: functional; conditions: NCI-H522, 48 h
SK-MEL-5 = experiment: Cytotoxicity against human SK-MEL-5 cells after 48 hrs by sulforhodamine B assay; type: functional; conditions: SK-MEL-5, 48 h
SN12C = experiment: Cytotoxicity against human SN12C cells after 48 hrs by sulforhodamine B assay; type: functional
Hs-578T = experiment: Cytotoxicity against human Hs578T cells after 48 hrs by sulforhodamine B assay; type: functional
RXF 393 = experiment: Cytotoxicity against human RXF393 cells after 48 hrs by sulforhodamine B assay; type: functional; conditions: RXF 393, 48 h
OVCAR-5 = experiment: Cytotoxicity against human OVCAR5 cells after 48 hrs by sulforhodamine B assay; type: functional; conditions: OVCAR-5, 48 h
DU-145 = experiment: Cytotoxicity against human DU145 cells after 48 hrs by sulforhodamine B assay; type: functional; conditions: DU-145, 48 h
UACC-257 = experiment: Cytotoxicity against human UACC257 cells after 48 hrs by sulforhodamine B assay; type: functional; conditions: UACC-257, 48 h
A549 = experiment: Cytotoxicity against human A549/ATCC cells after 48 hrs by sulforhodamine B assay; type: functional; conditions: A549, 48 h
NCI-H460 [4] = experiment: Cytotoxicity against human NCI-H460 cells assessed as cell death in serum free medium at 1000 nM after 12 hrs by Hoechst 33342/propidium iodide staining based fluorescence microscopy; type: functional; summary of the method: as §1
SK-MEL-28 = experiment: Cytotoxicity against human SK-MEL-28 cells after 48 hrs by sulforhodamine B assay; type: functional; conditions: SK-MEL-28, 48 h
RPMI-8226 = experiment: Cytotoxicity against human RPMI8226 cells after 48 hrs by sulforhodamine B assay; type: functional; conditions: RPMI-8226, 48 h
COLO 205 = experiment: Cytotoxicity against human COLO205 cells after 48 hrs by sulforhodamine B assay; type: functional; conditions: COLO 205, 48 h
HOP-92 = experiment: Cytotoxicity against human HOP92 cells after 48 hrs by sulforhodamine B assay; type: functional; conditions: HOP-92, 48 h
SK-OV-3 = experiment: Cytotoxicity against human SKOV3 cells after 48 hrs by sulforhodamine B assay; type: functional; conditions: SK-OV-3, 48 h
SNB-19 = experiment: Cytotoxicity against human SNB19 cells after 48 hrs by sulforhodamine B assay; type: functional; conditions: SNB-19, 48 h
LOX IMVI = experiment: Cytotoxicity against human LOXIMVI cells after 48 hrs by sulforhodamine B assay; type: functional
HOP-62 = experiment: Cytotoxicity against human HOP62 cells after 48 hrs by sulforhodamine B assay; type: functional; conditions: HOP-62, 48 h
PC-3 = experiment: Cytotoxicity against human PC3 cells after 48 hrs by sulforhodamine B assay; type: functional; conditions: PC-3, 48 h
NCI-H460 [5] = experiment: Cytotoxicity against human NCI-H460 cells assessed as cell viability at 25 nM after 48 hrs by MTT assay; type: functional; conditions: NCI-H460, 48 h, read-out: Activity
Summary of the method: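 Viability of NCI-H460 cells was measured by MTT (mitochondrial enzymatic activity) after 48 h exposure, within a dose series spanning 1 nM–10 μM. N = 9, analysed by two-way ANOVA.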

NCI-H460 [6] = experiment: Induction of apoptosis in human NCI-H460 cells in serum free medium after 12 hrs by Hoechst 33342/propidium iodide staining based fluorescence microscopy; type: functional, cell-based; conditions: for IC50: NCI-H460, 12 h
Summary of the method: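 NCI-H460 cells treated for 12 h at 10 nM to 10 μM. Total cell death (apoptosis plus necrosis) scored by Hoechst 33342/propidium iodide staining, with N = 6 and two-way ANOVA. IC50 obtained by nonlinear regression. Table values are the mean of three independent experiments with duplicate determinations.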

UACC-62 = experiment: Cytotoxicity against human UACC62 cells after 48 hrs by sulforhodamine B assay; type: functional; conditions: UACC-62, 48 h
CAKI-1 = experiment: Cytotoxicity against human Caki1 cells after 48 hrs by sulforhodamine B assay; type: functional; conditions: CAKI-1, 48 h
ACHN = experiment: Cytotoxicity against human ACHN cells after 48 hrs by sulforhodamine B assay; type: functional
UO-31 = experiment: Cytotoxicity against human UO31 cells after 48 hrs by sulforhodamine B assay; type: functional; conditions: UO-31, 48 h

CC(C)C[C@@H]1O[C@@H](O[C@H]2CC[C@@]3(C)[C@H](CC[C@@H]4[C@@H]3CC[C@]3(C)[C@@H](C5=CC(=O)OC5)CC[C@]43O)C2)CC[C@H]1O
Activity (NCI-H460 [1]): 17.69% | GI50 (IGROV-1): 29.9 nM | Activity (NCI-H460 [2]): 15% | GI50 (OVCAR-3): 23.5 nM | GI50 (MOLT-4): 13.1 nM | GI50 (SF-539): 23.8 nM | GI50 (CCRF-CEM): 28.5 nM | GI50 (MCF7): 52.8 nM | GI50 (SF-295): 24.9 nM | GI50 (HL-60(TB)): 18.3 nM | GI50 (BT-549): 22.5 nM | GI50 (NCI-H23): 25.7 nM | Activity (NCI-H460 [3]): 62.18% | GI50 (MDA-MB-231): 225 nM | GI50 (NCI-H322M): 42.5 nM | GI50 (NCI-H522): 23.6 nM | GI50 (SK-MEL-5): 27.7 nM | GI50 (SN12C): 23.7 nM | GI50 (Hs-578T): 7.5 nM | GI50 (RXF 393): 18.6 nM | GI50 (OVCAR-5): 113 nM | GI50 (DU-145): 16.6 nM | GI50 (UACC-257): 31.3 nM | GI50 (A549): 13.4 nM | Activity (NCI-H460 [4]): 94.8% | GI50 (SK-MEL-28): 133 nM | GI50 (RPMI-8226): 35.6 nM | GI50 (COLO 205): 170 nM | GI50 (HOP-92): 74.2 nM | GI50 (SK-OV-3): 43.1 nM | GI50 (SNB-19): 58.9 nM | GI50 (LOX IMVI): 27.2 nM | GI50 (HOP-62): 23.1 nM | GI50 (PC-3): 46.3 nM | viability at 0.025 µM (NCI-H460 [5]): 36.6% | Activity (NCI-H460 [6]): Dose-dependent effect | IC50 (NCI-H460 [6]): 458 nM | GI50 (UACC-62): 50.5 nM | GI50 (CAKI-1): 24.4 nM | GI50 (ACHN): 12.2 nM | GI50 (UO-31): 27.7 nM

CC(C)[C@@H]1O[C@@H](O[C@H]2CC[C@@]3(C)[C@H](CC[C@@H]4[C@@H]3CC[C@]3(C)[C@@H](C5=CC(=O)OC5)CC[C@]43O)C2)CC[C@H]1O
Activity (NCI-H460 [1]): 18.89% | GI50 (IGROV-1): 54.2 nM | Activity (NCI-H460 [2]): 16.05% | GI50 (OVCAR-3): 26 nM | GI50 (MOLT-4): 16.9 nM | GI50 (SF-539): 27.6 nM | GI50 (CCRF-CEM): 33.1 nM | GI50 (MCF7): 161 nM | GI50 (SF-295): 28.6 nM | GI50 (HL-60(TB)): 14.3 nM | GI50 (BT-549): 20.7 nM | GI50 (NCI-H23): 29.4 nM | Activity (NCI-H460 [3]): 50.85% | GI50 (MDA-MB-231): 259 nM | GI50 (NCI-H322M): 77.4 nM | GI50 (NCI-H522): 26 nM | GI50 (SK-MEL-5): 22.6 nM | GI50 (SN12C): 23.7 nM | GI50 (Hs-578T): 13.6 nM | GI50 (RXF 393): 14 nM | GI50 (OVCAR-5): 107 nM | GI50 (DU-145): 19.5 nM | GI50 (UACC-257): 122 nM | GI50 (A549): 17.7 nM | Activity (NCI-H460 [4]): 90.66% | GI50 (SK-MEL-28): 252 nM | GI50 (RPMI-8226): 78.4 nM | GI50 (COLO 205): 207 nM | GI50 (HOP-92): 79.8 nM | GI50 (SK-OV-3): 118 nM | GI50 (SNB-19): 185 nM | GI50 (LOX IMVI): 26.9 nM | GI50 (HOP-62): 31.1 nM | GI50 (PC-3): 61.9 nM | viability at 0.025 µM (NCI-H460 [5]): 30.1% | Activity (NCI-H460 [6]): Dose-dependent effect | IC50 (NCI-H460 [6]): 533 nM | GI50 (UACC-62): 119 nM | GI50 (CAKI-1): 20.8 nM | GI50 (ACHN): 17 nM | GI50 (UO-31): 23.4 nM
